Values after ≈ are worked out from the molar mass of the structure shown.
Experiments:
NIH3T3 = assay: Cytotoxicity against mouse NIH3T3 cells after 24 hrs by MTT assay; assay type: cell-based; settings: NIH3T3, 24 h
Procedure, shortened: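 NIH/3T3 cells grown in DMEM with 10% fetal calf serum, penicillin and streptomycin at 37 °C, 5% CO2. Plated at 5 × 10⁴ cells/ml, preincubated 24 h, then exposed to compounds (DMSO stocks diluted in medium, final DMSO <0.6%) for 24 h. MTT 0.5 mg/ml final, 4 h, 37 °C; formazan dissolved in DMSO, absorbance 540 nm. Triplicate wells; IC50 = concentration halving absorbance versus control.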

[1] = system: Mycobacterium tuberculosis; assay: Antitubercular activity against Mycobacterium tuberculosis H37Rv ATCC 27294 at 6.25 ug/ml by microplate alamar blue assay; assay type: functional
Procedure, shortened: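 Single-concentration primary screen at 6.25 against H37Rv in BACTEC 12B medium by Microplate Alamar Blue Assay, with results read as percent inhibition on a BACTEC 460 radiometric system. Positive BACTEC culture (GI ≥500) or McFarland No. 1 suspension was inoculated into drug vials and incubated at 37 °C with daily reads. Once the control GI reached ≥30, the daily ΔGI of drug and control vials was compared.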

[2] = system: Mycobacterium tuberculosis; assay: Antitubercular activity against Mycobacterium tuberculosis H37Rv ATCC 27294 by microplate alamar blue assay; assay type: functional

Structure (SMILES) | IC50 (NIH3T3) | inhibition at 6.25 µg/mL [1] | MIC [2]
COc1ccc(/C(C)=N/Nc2nc(-c3ccc4c(c3)CCC4)cs2)cc1 | 180 µg/mL (≈ 495 µM) |  | 
C/C(=N\Nc1nc(-c2ccc3c(c2)CCC3)cs1)c1ccccc1 | 200 µg/mL (≈ 600 µM) |  | 
C/C(=N\Nc1nc(-c2ccc3c(c2)CCC3)cs1)c1ccc(C)cc1 | 49 µg/mL (≈ 141 µM) |  | 
C/C(=N\Nc1nc(-c2ccc3c(c2)CCC3)cs1)c1ccc(Cl)cc1 | 120 µg/mL (≈ 326 µM) |  | 
C/C(=N\Nc1nc(-c2ccc3c(c2)CCC3)cs1)c1ccc([N+](=O)[O-])cc1 | 90 µg/mL (≈ 238 µM) |  | 
C/C(=N\Nc1nc(-c2ccc3c(c2)CCC3)cs1)c1ccc(Cl)c(Cl)c1 | 110 µg/mL (≈ 273 µM) |  | 
CO[C@H]1/C=C/O[C@@]2(C)Oc3c(C)c(O)c4c(O)c(c(/C=N/N5CCN(C)CC5)c(O)c4c3C2=O)NC(=O)/C(C)=C\C=C\[C@H](C)[C@H](O)[C@@H](C)[C@@H](O)[C@@H](C)[C@H](OC(C)=O)[C@@H]1C [RIFAMPIN] |  | 98% | 0.25 µg/mL (≈ 0.304 µM)

Reference: ChEMBL document CHEMBL1156675, “Synthesis and antituberculosis activity of new thiazolylhydrazone derivatives” (Eur J Med Chem, 2008)
